Assay results reported in ChEMBL document CHEMBL3227985, “N-Alkylated 2-aminotetralins: central dopamine-receptor stimulating activity” (J Med Chem, 1979).
Active and inactive are the calls of the source. No cut-off for these calls is given here.

Assays:
[1] = tested on: Rattus norvegicus; assay: Central dopamine receptor stimulating activity in reserpenized Sprague-Dawley rat assessed as duration of action of motor activity at 2 umol/kg, sc measured 6 hrs post-reserpine challenge by motility meter analysis; format: functional
Outline: (§1)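 Male Sprague-Dawley rats (200-350 g) given reserpine 10 mg/kg ip 6 h before testing. Drug in saline, 2 µmol/kg sc in the neck. Rats then placed singly in photocell motility meters. Counts recorded per 5-min period until effect ceased (<10 counts/5 min), giving duration and AUC. Means of four to six recordings. Testing 1–6 p.m.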

[2] = tested on: Rattus norvegicus; assay: Toxicity in sc dosed Sprague-Dawley rat assessed as gross behaviour at ED50; format: organism-based; settings: in vivo
[3] = tested on: Rattus norvegicus; assay: Central serotonin receptor stimulating activity in Sprague-Dawley rat assessed as reduction in 5-HTP accumulation in limbic region of brain at 2 umol/kg, sc by spectrophotometric method; format: functional, organism-based; settings: Limbic system
Outline: (§2)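 Male Sprague-Dawley rats (200-350 g), reserpinized. Compounds dissolved in saline immediately before use, neutral pH, 10 mL/kg, given sc over a dose range. Aromatic-L-amino-acid decarboxylase inhibited (100 mg/kg). Dopa and 5-HTP accumulation measured spectrophotometrically in striatum, limbic forebrain and remaining hemispheral portions. ED50 = dose giving 50% of maximal reduction versus control portions, estimated from dose-response curves. Experiments run 9–12 a.m.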

[4] = tested on: Rattus norvegicus; assay: Central dopamine receptor stimulating activity in reserpenized Sprague-Dawley rat assessed as latency period of motor activity at 2 umol/kg, sc measured 6 hrs post-reserpine challenge by motility meter analysis; format: functional; outline: as §1
[5] = tested on: Rattus norvegicus; assay: Central serotonin receptor stimulating activity in Sprague-Dawley rat assessed as reduction in 5-HTP accumulation in hemispheral portion of cerebrum at 2 umol/kg, sc by spectrophotometric method; format: functional, organism-based; outline: as §2
[6] = tested on: Rattus norvegicus; assay: Central dopamine receptor stimulating activity in Sprague-Dawley rat assessed as reduction in DOPA accumulation in limbic region of brain at 2 umol/kg, sc by spectrophotometric method; format: functional; settings: Limbic system; outline: as §2
[7] = tested on: Rattus norvegicus; assay: Central dopamine receptor stimulating activity in Sprague-Dawley rat assessed as reduction in DOPA accumulation in striatum of brain at 2 umol/kg, sc by spectrophotometric method; format: functional; outline: as §2
[8] = tested on: Rattus norvegicus; assay: Central noradrenaline receptor stimulating activity in Sprague-Dawley rat assessed as reduction in DOPA accumulation in hemispheral portion of cerebrum at 2 umol/kg, sc by spectrophotometric method; format: functional, organism-based; outline: as §2
[9] = tested on: Rattus norvegicus; assay: Central serotonin receptor stimulating activity in Sprague-Dawley rat assessed as reduction in 5-HTP accumulation in striatum of brain at 2 umol/kg, sc by spectrophotometric method; format: functional, organism-based; outline: as §2
[10] = tested on: Rattus norvegicus; assay: Central dopamine receptor stimulating activity in reserpenized Sprague-Dawley rat assessed as duration of action of motor activity at 20 umol/kg, po administered via stomach tube measured 6 hrs post-reserpine challenge by motility meter analysis; format: functional
Outline: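 Male Sprague-Dawley rats (200-350 g) given reserpine 10 mg/kg ip 6 h before testing. Drug in saline, 20 µmol/kg po by stomach tube. Rats then placed singly in photocell motility meters. Counts recorded per 5-min period until effect ceased (<10 counts/5 min) to give duration of action. Testing 1–6 p.m.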

| Compound | Time [1] [min] | Activity [2] | Activity [3] | Time [4] [min] | Activity [5] | ED50 [6] [µmol/kg] | ED50 [7] [µmol/kg] | Activity [8] | Activity [9] | Time [10] [min] |
| --- | --- | --- | --- | --- | --- | --- | --- | --- | --- | --- |
| CCCN(CC)C1CCc2c(cccc2OC)C1.Cl (stereo not drawn) | 96 | Non-toxic | inactive | 13 | inactive | 0.065 | 0.062 | inactive | inactive | – |
| CCCN(CCc1ccccc1)C1CCc2c(O)cccc2C1.Cl (stereo not drawn) | 53 | Non-toxic | inactive | 0 | inactive | 0.022 | 0.017 | inactive | inactive | – |
| Br.CCCN(CCC)C1CCc2c(ccc(O)c2O)C1 (stereo not drawn) | 193 | Non-toxic | inactive | 0 | inactive | 0.007 | 0.007 | inactive | inactive | – |
| Br.CCCNC1CCc2c(O)cccc2C1 (stereo not drawn) | 45 | Non-toxic | inactive | 0 | inactive | 0.04 | 0.046 | inactive | inactive | – |
| CCCN(CCC)C1CCc2c(cccc2OC)C1.Cl (stereo not drawn) | 122 | Non-toxic | inactive | 15 | inactive | 0.013 | 0.018 | inactive | inactive | – |
| Br.CCNC1CCc2c(O)cccc2C1 (stereo not drawn) | 50 | Non-toxic | inactive | 3 | inactive | 0.072 | 0.066 | inactive | inactive | – |
| Br.CCCCN(CCC)C1CCc2c(O)cccc2C1 (stereo not drawn) | 158 | Non-toxic | inactive | 0 | inactive | 0.011 | 0.014 | inactive | inactive | 117 |
| Br.CCCCN(CC)C1CCc2c(O)cccc2C1 (stereo not drawn) | 118 | Non-toxic | inactive | 0 | inactive | 0.03 | 0.035 | inactive | inactive | 63 |
| Br.CCCN(C(C)C)C1CCc2c(O)cccc2C1 (stereo not drawn) | 55 | Non-toxic | inactive | 4 | inactive | 0.07 | 0.087 | inactive | inactive | – |
| Br.CCCN(CCC)C1CCc2c(O)cccc2C1 (stereo not drawn) | 127 | Non-toxic | inactive | 0 | inactive | 0.011 | 0.009 | inactive | inactive | 121 |
| Br.CCCN(CC)C1CCc2c(O)cccc2C1 (stereo not drawn) | 82 | Non-toxic | inactive | 0 | inactive | 0.024 | 0.017 | inactive | inactive | 40 |
| CN1CCc2cccc3c2[C@H]1Cc1ccc(O)c(O)c1-3 [APOMORPHINE] | 60 | – | – | 0 | – | 0.19 | 0.22 | – | – | 33 |
| CCCN(CC(C)(C)C)C1CCc2c(O)cccc2C1.Cl (stereo not drawn) | 68 | Non-toxic | inactive | 9 | inactive | 0.2 | 0.12 | inactive | inactive | – |
| CCCCCN(CCC)C1CCc2c(O)cccc2C1.Cl (stereo not drawn) | 75 | Non-toxic | inactive | 0 | inactive | 0.01 | 0.019 | inactive | inactive | – |
| Br.CCN(C)C1CCc2c(O)cccc2C1 (stereo not drawn) | 31 | Non-toxic | inactive | 3 | inactive | 0.074 | 0.053 | inactive | inactive | – |
| Br.CCN(CC)C1CCc2c(O)cccc2C1 (stereo not drawn) | 54 | Non-toxic | inactive | 0 | inactive | 0.077 | 0.071 | inactive | inactive | – |
| CCCCCN(CCC)C1CCc2c(cccc2OC)C1.O=C(O)C(=O)O (stereo not drawn) | 93 | Non-toxic | inactive | 15 | inactive | 0.092 | 0.101 | inactive | inactive | – |
